Values belong to the compound of their own block, whether it stands above or below them.
Target: Translocator protein (Rattus norvegicus, UniProt P16257)
Test: Test in vitro, for potential ability to displace [3H]1 from PBR in rat brain cortex
Assay type: tissue-based
How it was run: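 Rat cortical membranes homogenized in ice-cold PBS (50 mM, pH 7.4) with 100 mM NaCl, spun at 1000g, then pellet washed three times at 50000g and resuspended in PBS. Assay stopped by GF/B filtration, counted by liquid scintillation. IC50 fitted from six displacer concentrations, triplicate.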

Chain of Translocator protein (P16257 whole entry, looked up): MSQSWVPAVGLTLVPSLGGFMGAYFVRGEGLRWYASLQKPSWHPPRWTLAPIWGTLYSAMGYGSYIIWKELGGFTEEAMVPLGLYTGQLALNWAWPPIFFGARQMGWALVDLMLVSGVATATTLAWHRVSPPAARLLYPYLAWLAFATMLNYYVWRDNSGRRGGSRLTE

Structure (SMILES): Cc1nc2ccccc2c(-c2ccccc2)c1C(=O)N(C)c1ccccc1
IC50: > 10000 nM

Structure (SMILES): CCCN(CCC)C(=O)c1ccccc1CN(CC)Cc1ccccc1
IC50: 8870 nM

Structure (SMILES): CCCN(CCC)C(=O)c1c(C)nc2ccccc2c1-c1ccccc1
IC50: > 10000 nM

Structure (SMILES): CCN(Cc1ccccc1)Cc1ccccc1C(=O)N(CC)CC
IC50: 8210 nM

Structure (SMILES): CCN(Cc1ccccc1)Cc1nc2ccccc2c(-c2ccccc2)c1C(=O)NCc1ccccc1
IC50: 2900 nM

Structure (SMILES): CCOC(=O)c1c(N(CC)Cc2ccccc2)nc2ccccc2c1-c1ccccc1
IC50: 540 nM

Structure (SMILES): CCN(Cc1ccccc1)Cc1cc(-c2ccccc2)c2ccccc2n1
IC50: 3400 nM

Structure (SMILES): CCN(Cc1ccccc1)Cc1nc2ccccc2c(-c2ccccc2)c1C(=O)N(C)c1ccccc1
IC50: 1320 nM

Structure (SMILES): CCN(CC)C(=O)c1c(C)nc2ccccc2c1-c1ccccc1
IC50: > 10000 nM

Structure (SMILES): CCCN(CCC)C(=O)c1c(CN(CC)Cc2ccccc2)nc2ccccc2c1-c1ccccc1
IC50: 456 nM

Structure (SMILES): CCCNC(=O)c1c(CN(CC)Cc2ccccc2)nc2ccccc2c1-c1ccccc1
IC50: 872 nM

Structure (SMILES): CCOC(=O)c1c(CN(CC)Cc2ccccc2)nc2ccccc2c1-c1ccccc1
IC50: 700 nM

Structure (SMILES): CCOC(=O)c1c(Cl)nc2ccccc2c1-c1ccccc1
IC50: 3700 nM

Structure (SMILES): CCOC(=O)c1c(CN2CCc3ccccc3C2)nc2ccccc2c1-c1ccccc1
IC50: 1190 nM

Structure (SMILES): CCN(Cc1ccccc1)Cc1ccccc1C(=O)N(C)c1ccccc1
IC50: > 10000 nM

Structure (SMILES): CCN(Cc1ccccc1)Cc1ccccc1C(=O)N(C)C
IC50: > 10000 nM

Structure (SMILES): CCN(Cc1ccccc1)Cc1nc2ccccc2c(-c2ccccc2)c1C(=O)N(C)c1ccc(Cl)cc1
IC50: 2480 nM

Compounds with a lower IC50, results first:

IC50: 410 nM
Structure (SMILES): Cc1ccc(CN2Cc3nc4ccccc4c(-c4ccccc4)c3C2=O)cc1

IC50: 5 nM
Structure (SMILES): CCN(CC)C(=O)c1cc(-c2ccccc2)c2ccccc2c1

IC50: 373 nM
Structure (SMILES): CCN(Cc1ccccc1)Cc1nc2ccccc2c(-c2ccccc2)c1C(=O)N(CC)CC

IC50: 210 nM
Structure (SMILES): O=C1c2c(nc3ccccc3c2-c2ccccc2)CN1Cc1ccc(Cl)cc1

IC50: 27 nM
Structure (SMILES): CCN(CC)C(=O)c1cc(-c2ccccc2)c2ccccc2n1

IC50: 229 nM
Structure (SMILES): CCN(Cc1ccccc1)Cc1nc2ccccc2c(-c2ccccc2)c1C(=O)N(C)C

IC50: 4.1 nM
Structure (SMILES): CCN(Cc1ccccc1)Cc1c(C(=O)N(CC)CC)nc2ccccc2c1-c1ccccc1

Source: ChEMBL document CHEMBL1134389, “Mapping and fitting the peripheral benzodiazepine receptor binding site by carboxamide derivatives. Comparison of different approaches to quantitative ligand-receptor interaction modeling” (J Med Chem, 2001)
